Columns and labels:
Format in all cases: functional
HL-60 = test: Induction of apoptosis in human HL60 cells assessed as loss of mitochondrial membrane potential at 5 uM after 24 hrs by rodamine-123 staining-based flow cytometric analysis (reference value: 6%)
MCF7 [1] = test: Growth inhibition of human MCF7 cells at 50 uM after 48 hrs by sulpharhodamine B assay; settings: MCF7, 48 h, read-out: GI
Method in brief: (§1)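 This is the SRB protein-stain assay on adherent cells in RPMI-1640/MEM with 10% FCS. Each compound in DMSO (vehicle <0.2%) was applied at a single fixed concentration for 48 h. Cells were fixed with TCA and stained with SRB, and the dye was solubilised in Tris and read at 570/620 nm. Percent growth inhibition is relative to vehicle-treated controls, reported as mean ± SD of three experiments run in triplicate.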

A549 [2] = test: Growth inhibition of human A549 cells at 50 uM after 48 hrs by sulpharhodamine B assay; settings: A549, 48 h, read-out: GI; method in brief: as §1
PC-3 [3] = test: Growth inhibition of human PC3 cells at 50 uM after 48 hrs by sulpharhodamine B assay; settings: PC-3, 48 h, read-out: GI
Method in brief: (§2)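 Cells grown in RPMI-1640/MEM with 10% FCS, penicillin/streptomycin, 37 °C, 5% CO2. Seeded in 96-well plates, allowed to adhere overnight, then exposed 48 h to analogs in DMSO (vehicle <0.2% in controls). TCA-fixed, stained with 0.4% SRB in 1% acetic acid, dye solubilized in 10 mM Tris base, OD 570 nm (ref 620 nm). Mean ± SD of three experiments run in triplicate.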

OVCAR-5 [4] = test: Growth inhibition of human OVCAR5 cells at 50 uM after 48 hrs by sulpharhodamine B assay; settings: OVCAR-5, 48 h, read-out: GI; method in brief: as §1
IMR-32 [5] = test: Growth inhibition of human IMR32 cells at 50 uM after 48 hrs by sulpharhodamine B assay; settings: IMR-32, 48 h, read-out: GI; method in brief: as §1
HeLa [6] = test: Growth inhibition of human HeLa cells at 50 uM after 48 hrs by sulpharhodamine B assay; settings: read-out: GI; method in brief: as §1
THP-1 [7] = test: Growth inhibition of human THP1 cells at 50 uM after 48 hrs by sulpharhodamine B assay; settings: THP-1, 48 h, read-out: GI; method in brief: as §2
MCF7 [8] = test: Growth inhibition of human MCF7 cells at 30 uM after 48 hrs by sulpharhodamine B assay; settings: MCF7, 48 h, read-out: GI; method in brief: as §1
A549 [9] = test: Growth inhibition of human A549 cells at 30 uM after 48 hrs by sulpharhodamine B assay; settings: A549, 48 h, read-out: GI; method in brief: as §1
PC-3 [10] = test: Growth inhibition of human PC3 cells at 30 uM after 48 hrs by sulpharhodamine B assay; settings: PC-3, 48 h, read-out: GI; method in brief: as §2
OVCAR-5 [11] = test: Growth inhibition of human OVCAR5 cells at 30 uM after 48 hrs by sulpharhodamine B assay; settings: OVCAR-5, 48 h, read-out: GI; method in brief: as §1
IMR-32 [12] = test: Growth inhibition of human IMR32 cells at 30 uM after 48 hrs by sulpharhodamine B assay; settings: IMR-32, 48 h, read-out: GI; method in brief: as §1
HeLa [13] = test: Growth inhibition of human HeLa cells at 30 uM after 48 hrs by sulpharhodamine B assay; settings: read-out: GI; method in brief: as §1
THP-1 [14] = test: Growth inhibition of human THP1 cells at 30 uM after 48 hrs by sulpharhodamine B assay; settings: THP-1, 48 h, read-out: GI; method in brief: as §2
HEp-2 [15] = test: Growth inhibition of human Hep2 cells at 50 uM after 48 hrs by sulpharhodamine B assay; settings: HEp-2, 48 h, read-out: GI; method in brief: as §1
HEp-2 [16] = test: Growth inhibition of human Hep2 cells at 30 uM after 48 hrs by sulpharhodamine B assay; settings: HEp-2, 48 h, read-out: GI; method in brief: as §1
MCF7 [17] = test: Growth inhibition of human MCF7 cells at 1 uM after 48 hrs by sulpharhodamine B assay; settings: MCF7, 48 h, read-out: GI; method in brief: as §1
A549 [18] = test: Growth inhibition of human A549 cells at 1 uM after 48 hrs by sulpharhodamine B assay; settings: A549, 48 h, read-out: GI; method in brief: as §1

Compound	Activity (HL-60) [%]	inhibition of growth at 50 µM (MCF7 [1]) [%]	inhibition of growth at 50 µM (A549 [2]) [%]	inhibition of growth at 50 µM (PC-3 [3]) [%]	inhibition of growth at 50 µM (OVCAR-5 [4]) [%]	inhibition of growth at 50 µM (IMR-32 [5]) [%]	inhibition of growth at 50 µM (HeLa [6]) [%]	inhibition of growth at 50 µM (THP-1 [7]) [%]	inhibition of growth at 30 µM (MCF7 [8]) [%]	inhibition of growth at 30 µM (A549 [9]) [%]	inhibition of growth at 30 µM (PC-3 [10]) [%]	inhibition of growth at 30 µM (OVCAR-5 [11]) [%]	inhibition of growth at 30 µM (IMR-32 [12]) [%]	inhibition of growth at 30 µM (HeLa [13]) [%]	inhibition of growth at 30 µM (THP-1 [14]) [%]	inhibition of growth at 50 µM (HEp-2 [15]) [%]	inhibition of growth at 30 µM (HEp-2 [16]) [%]	inhibition of growth at 1 µM (MCF7 [17]) [%]	inhibition of growth at 1 µM (A549 [18]) [%]
CC[C@@]1(O)C(=O)OCc2c1cc1n(c2=O)Cc2cc3ccccc3nc2-1 [CAMPTOTHECIN]	55.5																		
CC(C)=CCC[C@@](C)(/C=C/c1ccc(N)cc1)/C=C/c1ccc(O)cc1		48	57	59	16	28	27	51	28	33	15	8	14	5	32	46	32		
C=C[C@@](C)(/C=C/c1ccc(OC)cc1)CCC=C(C)C		18	12	44	37	30	43	45	37	34	31	29	23	28	29	40	22		
COc1cccc2c1C(=O)c1c(O)c3c(c(O)c1C2=O)C[C@@](O)(C(=O)CO)C[C@@H]3O[C@H]1C[C@H](N)[C@H](O)[C@H](C)O1 [DOXORUBICIN]																		85	76

Reference: ChEMBL document CHEMBL1944511, “Bakuchiol derivatives as novel and potent cytotoxic agents: a report” (Eur J Med Chem, 2012)
